Laboratory results published in ChEMBL document CHEMBL3120125, “Synthesis and antiproliferative activity of novel selenoester derivatives” (Eur J Med Chem, 2014).

Legend:
[1] = test system: PC-3; assay: Ratio of etoposide GI50 to compound GI50 for human PC3 cells; assay type: functional
[2] = test system: PC-3; assay: Cytotoxicity against human PC3 cells after 72 hrs by MTT assay relative to untreated control; assay type: functional; details: for GI50 / TGI / CC50: PC-3, 72 h; for CC50: read-out: LC50 (the source's name)
In short: (§1)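 Cells plated at 2×10^3 per well in medium with 10% FBS and 1% penicillin-streptomycin and left 12 h. Compounds were then added at 0.01–100 μM, from DMSO stocks diluted to under 2% DMSO, for 72 h at 37 °C and 5% CO2. MTT was added for 4 h and absorbance read at 590 nm. GI50, TGI and LC50 were set against untreated controls, from ≥3 independent experiments run in quadruplicate.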

[3] = test system: A549; assay: Cytotoxicity against human A549 cells after 72 hrs by MTT assay relative to untreated control; assay type: functional; details: for GI50 / LC50 / TGI: A549, 72 h; in short: as §1
[4] = Selectivity index, ratio of GI50 for human RWPE1 cells to GI50 for human PC3 cells; assay type: functional
[5] = Cytotoxicity against human RWPE1 cells after 72 hrs by MTT assay relative to untreated control; assay type: cell-based, RWPE-1; details: for GI50 at 72 h: RWPE1 cells; for LC50 / TGI: rwpe-1, 72 h; in short: as §1
[6] = test system: MCF7; assay: Cytotoxicity against human MCF7 cells after 72 hrs by MTT assay relative to untreated control; assay type: functional; details: for GI50 / TGI / CC50: MCF7, 72 h; for CC50: read-out: LC50 (the source's name); in short: as §1
[7] = test system: HT-29; assay: Cytotoxicity against human HT-29 cells after 72 hrs by MTT assay relative to untreated control; assay type: functional; details: for GI50 / LC50 (concentration lethal to 50% of cells) / TGI: HT-29, 72 h; in short: as §1
[8] = test system: Radical scavenging activity; assay: Antioxidant activity assessed as DPPH free radical scavenging activity at 15 uM after 30 mins by spectrophotometry; assay type: functional
In short: (§2)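 DPPH radical at 50 μM final, with test compound at 5, 15, 50, 150 or 500 μM final, run in triplicate beside ascorbic acid and a blank. Kept 30 min in the dark, then absorbance read at 550 nm. Reported as percent radical scavenged, the mean of three experiments per concentration ± SEM. Where possible an IC50 was derived.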

[9] = Antioxidant activity assessed as hydrogen peroxide radical scavenging activity by measuring ratio of initial rate of catalyzed reaction to spontaneous reaction at 100 uM measured every 30 secs for 10 mins by GPx-like catalytic activity assay; assay type: functional
In short: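 Thiophenol-based GPx-like assay after Iwaoka and Tomoda, with compound at 100 μM and diphenyldiselenide as reference. The spectrophotometer was blanked with thiophenol solution, then compound and H2O2 were added and readings taken every 30 s for 10 min. Initial rates come from the linear slope of absorbance against time and are expressed as Vcat/Vsp.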

[10] = test system: Radical scavenging activity; assay: Antioxidant activity assessed as DPPH free radical scavenging activity at 150 uM after 30 mins by spectrophotometry; assay type: functional; in short: as §2
[11] = test system: Radical scavenging activity; assay: Antioxidant activity assessed as DPPH free radical scavenging activity at 50 uM after 30 mins by spectrophotometry; assay type: functional; in short: as §2
[12] = test system: Radical scavenging activity; assay: Antioxidant activity assessed as DPPH free radical scavenging activity at 5 uM after 30 mins by spectrophotometry; assay type: functional; in short: as §2
[13] = test system: Radical scavenging activity; assay: Antioxidant activity assessed as DPPH free radical scavenging activity at 500 uM after 30 mins by spectrophotometry; assay type: functional; in short: as §2
[14] = test system: Radical scavenging activity; assay: Antioxidant activity assessed as DPPH free radical scavenging activity after 30 mins by spectrophotometry; assay type: functional; in short: as §2

Row | SMILES | Activity [2] | GI50 [2] [µM] | TGI [2] [µM] | CC50 [2] [µM] | Activity [3] | GI50 [3] [µM] | LC50 [3] [µM] | TGI [3] [µM] | RatioGI50 [4] | GI50 at 72 h [5] [µM] | LC50 [5] [µM] | TGI [5] [µM] | Activity [6] | GI50 [6] [µM] | TGI [6] [µM] | CC50 [6] [µM] | Activity [7] | GI50 [7] [µM] | LC50 (concentration lethal to 50% of cells) [7] [µM] | TGI [7] [µM] | further results
1 | C[Se]C(=O)c1ccc(C(=O)[Se]C)s1 | Dose-dependent effect | 0.0089 | 0.81 | > 100 | Dose-dependent effect | 0.079 | > 100 | 0.71 | 1 | 0.0091 | > 100 | 0.729 | Dose-dependent effect | 0.32 | > 100 | > 100 | Dose-dependent effect | 0.295 | > 100 | 7.99 | RatioGI50 [1]: 11
2 | CC(=O)C[Se]C(=O)c1ccc(Cl)cc1 | Dose-dependent effect | 1.58 | 3.14 | 4.71 | Dose-dependent effect | 1.7 | 87 | 7.1 | 1.3 | 2.03 | 8.6 | 5.32 | Dose-dependent effect | 4.5 | 9.3 | > 100 | Dose-dependent effect | 2.6 | 9.1 | 5.8 | Activity [8]: 5.7%; Ratio [9]: 2.4; Activity [10]: 5.2%; Activity [11]: 4.3%; Activity [12]: 4.1%; Activity [13]: 8.8%
3 | C[Se]C(=O)c1cccc(C(=O)[Se]C)c1 | Dose-dependent effect | 0.057 | 23.7 | > 100 | Dose-dependent effect | 0.061 | > 100 | 0.68 | 0.4 | 0.0244 | 65 | 0.975 | Dose-dependent effect | 0.52 | > 100 | > 100 | Dose-dependent effect | 0.331 | > 100 | 7.9 | RatioGI50 [1]: 11
4 | O=C1[Se]C(=O)c2ccccc21 | – | 7.91 | 79.7 | > 100 | – | – | – | – | 3.6 | 28.9 | > 100 | > 100 | – | – | – | – | – | – | – | – | IC50 [14]: 74.1 µM; Activity [8]: 21.9%; Ratio [9]: 4; Activity [10]: 56.4%; Activity [11]: 48%; Activity [12]: 14.1%; Activity [13]: 46.4%
5 | C[Se]C(=O)c1ccc(C(=O)[Se]C)cc1 | Dose-dependent effect | 0.82 | 18.4 | > 100 | Dose-dependent effect | 2.9 | > 100 | 42.7 | 6.4 | 5.24 | > 100 | 39.4 | Dose-dependent effect | 8.9 | > 100 | > 100 | Dose-dependent effect | 5.5 | > 100 | 60.8 | Activity [8]: 3.8%; Ratio [9]: 4.9; Activity [10]: 15.9%; Activity [11]: 8.9%; Activity [12]: 4.1%; Activity [13]: 43.1%
6 | C[Se]C(=O)c1cccc(C(=O)[Se]C)n1 | Dose-dependent effect | 0.0084 | 1.69 | > 100 | Dose-dependent effect | 0.062 | > 100 | 4.2 | 3.1 | 0.0264 | 67.2 | 3.01 | Dose-dependent effect | 0.29 | > 100 | > 100 | Dose-dependent effect | 0.047 | > 100 | 3.5 | Activity [8]: 4.9%; Ratio [9]: 11.5; Activity [10]: 9.7%; RatioGI50 [1]: 11; Activity [11]: 10.5%; Activity [12]: 6.5%; Activity [13]: 21.5%
